# Columns and labels:
# Format in all cases: functional
# [1] = tested on: Enterococcus; test: Antibacterial activity against Enterococcus spp
# Outline: (§1)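 Broth microdilution MIC per CLSI guidelines in Mueller-Hinton broth: serial 2-fold dilutions, inoculum 5 × 10⁵ CFU/mL in equal volume, 35 °C for 16-20 h. MIC = lowest concentration with no visible turbidity. Recent clinical isolates (43 total, Gram-positive and Gram-negative); values given as MIC ranges, MIC₅₀ and MIC₉₀ per species.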
# [2] = tested on: Staphylococcus aureus; test: Antibacterial activity against methicillin-resistant Staphylococcus aureus
# Outline: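 Clinical isolates (3 MRSA in a 43-strain panel). Broth microdilution per CLSI, serial 2-fold dilutions in Mueller-Hinton broth, inoculum 5 × 10⁵ CFU/mL, 35 °C for 16-20 h. MIC = lowest concentration with no visible turbidity; reported as MIC range, MIC₅₀ and MIC₉₀ across isolates.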
# [3] = tested on: Haemophilus influenzae; test: Antibacterial activity against Haemophilus influenzae; outline: as §1
# [4] = tested on: Staphylococcus epidermidis; test: Antibacterial activity against Staphylococcus epidermidis; outline: as §1
# [5] = tested on: Staphylococcus aureus; test: Antibacterial activity against methicillin-susceptible Staphylococcus aureus; outline: as §1
# [6] = tested on: Streptococcus pyogenes; test: Antibacterial activity against Streptococcus pyogenes; outline: as §1
# [7] = tested on: Streptococcus pneumoniae; test: Antibacterial activity against Streptococcus pneumoniae; outline: as §1
Compound,MIC50 [1] [µg/mL],MIC90 [1] [µg/mL],MIC50 [2] [µg/mL],MIC90 [2] [µg/mL],MIC50 [3] [µg/mL],MIC90 [3] [µg/mL],MIC50 [4] [µg/mL],MIC90 [4] [µg/mL],MIC50 [5] [µg/mL],MIC90 [5] [µg/mL],MIC50 [6] [µg/mL],MIC90 [6] [µg/mL],MIC50 [7] [µg/mL],MIC90 [7] [µg/mL]
CCOC(=O)/C=C1\NC(=O)[C@@H]1[C@@H](C)OC(=O)c1cc(O)c(O)c(O)c1,> 128,> 128,128,128,128,128,16,64,128,128,> 128,> 128,128,> 128
CO/N=C(\C(=O)N[C@@H]1C(=O)N2C(C(=O)O)=C(CSc3nc(=O)c(O)nn3C)CS[C@H]12)c1csc(N)n1 [CEFTRIAXONE],> 128,> 128,> 128,> 128,< 0.06,0.12,8,32,2,2,< 0.06,< 0.06,0.12,2
CCOC(=O)/C=C1\NC(=O)[C@@H]1[C@@H](C)OC(=O)c1ccc(O)cc1,> 128,> 128,,,,,8,> 128,> 128,> 128,128,> 128,128,128
O=C(O)/C=C1\NC(=O)[C@@H]1Cl,128,> 128,128,128,64,64,64,64,32,64,16,128,128,128
CCOC(=O)/C=C1\NC(=O)[C@@H]1[C@@H](C)OC(=O)c1cc(OC)c(OC)c(OC)c1,> 128,> 128,,,128,> 128,128,> 128,> 128,> 128,128,> 128,128,128
CCOC(=O)/C=C1/NC(=O)[C@@H]1[C@@H](C)O[Si](C)(C)C(C)(C)C,> 128,> 128,128,,128,128,128,128,> 128,> 128,128,128,128,128
C[C@@H](O[Si](C)(C)C(C)(C)C)[C@H]1C(=O)N/C1=C\C(=O)Oc1cc(O)cc(O)c1,64,64,32,64,,,32,64,32,32,16,16,16,16
C[C@@H](O[Si](C)(C)C(C)(C)C)[C@H]1C(=O)N/C1=C\C(=O)O,128,128,,,> 128,> 128,> 128,> 128,> 128,> 128,128,> 128,128,128
CCOC(=O)/C=C1\NC(=O)[C@@H]1[C@@H](C)OC(=O)c1ccccc1,> 128,> 128,,,> 128,> 128,> 128,> 128,> 128,> 128,> 128,> 128,> 128,> 128
COc1cc(C(=O)O[C@H](C)[C@H]2C(=O)N/C2=C\C(=O)OCc2ccccc2)cc(OC)c1OC,128,> 128,128,128,> 128,> 128,4,16,8,16,128,> 128,> 128,> 128
C[C@@H](O[Si](C)(C)C(C)(C)C)[C@H]1C(=O)N/C1=C\C(=O)OCc1cc(C(F)(F)F)cc(C(F)(F)F)c1,> 128,> 128,,,> 128,> 128,> 128,> 128,> 128,> 128,128,> 128,128,> 128
CCOC(=O)C[C@H]1NC(=O)[C@@H]1[C@@H](C)O[Si](C)(C)C(C)(C)C,> 128,> 128,,,128,> 128,> 128,> 128,> 128,> 128,> 128,> 128,> 128,> 128
CC1(C)S[C@@H]2[C@H](NC(=O)[C@H](N)c3ccc(O)cc3)C(=O)N2[C@H]1C(=O)O [AMOXICILLIN],2,2,64,128,1,64,1,4,1,8,< 0.06,< 0.06,0.12,8
C[C@@H](O[Si](C)(C)C(C)(C)C)[C@H]1C(=O)N/C1=C/C(=O)OCc1ccccc1,64,64,> 128,,128,128,128,> 128,128,> 128,64,64,32,32
CCOC(=O)/C=C1\NC(=O)[C@@H]1[C@@H](C)OC(=O)c1cc(OCc2ccccc2)c(O)c(OCc2ccccc2)c1,> 128,> 128,,,128,128,> 128,> 128,> 128,> 128,> 128,> 128,> 128,> 128
C[C@@H](O[Si](C)(C)C(C)(C)C)[C@H]1C(=O)N/C1=C\C(=O)N[C@@H](Cc1ccc(O)cc1)C(=O)OC(C)(C)C,> 128,> 128,,,> 128,> 128,> 128,> 128,> 128,> 128,> 128,> 128,> 128,> 128
C[C@@H](O[Si](C)(C)C(C)(C)C)[C@H]1C(=O)N/C1=C\C(=O)OCc1ccccc1,> 128,> 128,,,128,> 128,> 128,> 128,> 128,> 128,128,> 128,128,128
CCOC(=O)/C=C1\NC(=O)[C@@H]1[C@@H](C)OC(=O)c1cc(OCc2ccccc2)c(OCc2ccccc2)c(OCc2ccccc2)c1,> 128,> 128,,,> 128,> 128,> 128,> 128,> 128,> 128,> 128,> 128,> 128,> 128
COc1cc(C(=O)O[C@H](C)[C@H]2C(=O)N/C2=C\C(=O)O)cc(OC)c1OC,> 128,> 128,,,128,128,> 128,> 128,> 128,> 128,> 128,> 128,128,128
COc1cc(C(=O)O[C@H](C)[C@H]2C(=O)N/C2=C\C(=O)O)cc(OC)c1O,> 128,> 128,,,128,128,> 128,> 128,> 128,> 128,> 128,> 128,128,128
C[C@@H](O)[C@H]1C(=O)N/C1=C\C(=O)O,> 128,> 128,,,> 128,> 128,> 128,> 128,> 128,> 128,128,128,128,128
C[C@@H](O[Si](C)(C)C(C)(C)C)[C@H]1C(=O)N/C1=C\C(=O)OCc1cc(O)cc(O)c1,128,128,64,128,,,128,> 128,64,64,32,32,32,32
CCOC(=O)/C=C1\NC(=O)[C@@H]1[C@@H](C)O[Si](C)(C)C(C)(C)C,> 128,> 128,,,128,128,> 128,> 128,> 128,> 128,128,128,128,128
